Assay [1] concerns HaCaT. Put plainly: Activation of mitochondrial cytochrome C oxidase in human HaCaT lysate at 50 uM using equine cardiac cytochrome C substrate by spectrophotometry. In short, it runs like this:
(§1)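 Lysis in HEPES buffer (20 mM HEPES, 0.1% Triton, 1 mM EDTA). Lysates were Bradford-adjusted to 2 mg/mL. v0 was taken without substrate, then 50 μM reduced cytochrome c was added. Loss was read at 550 nm over 90 s. Slopes gave U/μg. Activity was expressed as % of the DMSO 0.1% control; n=3, mean ± SD, paired t test.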

For assay [2], the system named is HaCaT. As to the kind of experiment: Activation of mitochondrial cytochrome C oxidase in human HaCaT lysate at 0.81 uM using equine cardiac cytochrome C substrate by spectrophotometry. A digest of the protocol: as §1
In assay [3] the test system is HaCaT. Put plainly: Activation of mitochondrial cytochrome C oxidase in human HaCaT lysate using equine cardiac cytochrome C substrate by spectrophotometry relative to resveratrol.
The test system of assay [4] is HaCaT. As to the kind of experiment: Induction of mitochondrial biogenesis in human HaCaT cells assessed as mitochondrial 16S rRNA level by qPCR. Format: functional, cell-based. In short, it runs like this: (§2)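 HaCaT cells were treated as for the oxidase assay, but for 48 h. Lysis in Tris 10 mM/EDTA 1 mM/NaOAc 0.3 M/SDS 1%, then phenol DNA extraction. SYBR Green qPCR ran 45 cycles at 60 °C with calibration curves from serial DNA dilutions. Mitochondrial 16S or cox2 DNA was quantified relative to nuclear ucp-2 DNA and normalized to untreated cells; biogenesis was taken as a ratio >1. n=3, mean ± SD, paired t test.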
Background: Quantitative PCR measures a nucleic acid by following its amplification.

Assay [5] concerns HaCaT. Put plainly: Induction of mitochondrial biogenesis in human HaCaT cells assessed as ratio of mitochondrial COX2 to UCP2 gene quantity at 1.75 to 7 uM by qPCR. It is filed as functional, cell-based. A digest of the protocol: as §2
The test system of assay [6] is HaCaT. As to the kind of experiment: Activation of mitochondrial cytochrome C oxidase in human HaCaT lysate at 0.87 to 7 uM using equine cardiac cytochrome C substrate by spectrophotometry. A digest of the protocol: as §1

The record followed here is ChEMBL document CHEMBL1799945, “Glucosyloxybenzyl eucomate derivatives from Vanda teres stimulate HaCaT cytochrome c oxidase” (J Nat Prod, 2011).

The source made the active and inactive calls. The calls are words filed in the database; no cut-off is given here.

For `Oc1ccc(/C=C/c2cc(O)cc(O)c2)cc1`, the Activity in the assay with HaCaT [1] was determined as 138%.
`O=C(O)C[C@](O)(Cc1ccc(O)cc1)C(=O)O`: in the assay with HaCaT [2], the result was Active. The fold change (FC) in the assay on HaCaT [3] was determined as 60. Also, the outcome in the assay with HaCaT [4] and in the assay on HaCaT [5] was inactive.
Regarding `O=C(C[C@](O)(Cc1ccc(O)cc1)C(=O)OCc1ccc(O[C@@H]2O[C@H](CO)[C@@H](O)[C@H](O)[C@H]2O)cc1)OCc1ccc(O[C@@H]2O[C@H](CO)[C@@H](O)[C@H](O)[C@H]2O)cc1`, the outcome in the assay with HaCaT [2] was Active. The same molecule came in with a fold change (FC) with HaCaT [3] of 60. The outcome in the assay with HaCaT [4] and in the assay with HaCaT [5] was inactive. The same molecule showed an Activity in the assay on HaCaT [6] of 158%.
`O=C(C[C@](O)(Cc1ccc(O)cc1)C(=O)O)OCc1ccc(O[C@@H]2O[C@H](CO)[C@@H](O)[C@H](O)[C@H]2O)cc1`: the outcome in the assay on HaCaT [4], with HaCaT [6] and in the assay on HaCaT [5] was inactive.
Take `O=C(/C=C/c1ccccc1)O[C@@H]1[C@@H](O)[C@H](O[C@@](CC(=O)OCc2ccc(O[C@@H]3O[C@H](CO)[C@@H](O)[C@H](O)[C@H]3O)cc2)(Cc2ccc(O)cc2)C(=O)OCc2ccc(O[C@@H]3O[C@H](CO)[C@@H](O)[C@H](O)[C@H]3O)cc2)O[C@H](CO)[C@H]1O`: the result with HaCaT [6] was inactive.
